We go through 7 compounds from ChEMBL document CHEMBL1134294, “A prodrug form of a Plasmodium falciparum glutathione reductase inhibitor conjugated with a 4-anilinoquinoline” (J Med Chem, 2001).

As usually defined, the pIC50 is the negative decadic logarithm of the IC50, by convention in mol/L. A lower pIC50 goes with a large IC50. The term half-life denotes the time needed for the level to fall by half in the phase considered. A higher half-life goes with slow loss.

Series [1] concerns the target T1, Glutathione reductase, mitochondrial (Homo sapiens) (UniProt P00390).
T1 sequence (whole entry): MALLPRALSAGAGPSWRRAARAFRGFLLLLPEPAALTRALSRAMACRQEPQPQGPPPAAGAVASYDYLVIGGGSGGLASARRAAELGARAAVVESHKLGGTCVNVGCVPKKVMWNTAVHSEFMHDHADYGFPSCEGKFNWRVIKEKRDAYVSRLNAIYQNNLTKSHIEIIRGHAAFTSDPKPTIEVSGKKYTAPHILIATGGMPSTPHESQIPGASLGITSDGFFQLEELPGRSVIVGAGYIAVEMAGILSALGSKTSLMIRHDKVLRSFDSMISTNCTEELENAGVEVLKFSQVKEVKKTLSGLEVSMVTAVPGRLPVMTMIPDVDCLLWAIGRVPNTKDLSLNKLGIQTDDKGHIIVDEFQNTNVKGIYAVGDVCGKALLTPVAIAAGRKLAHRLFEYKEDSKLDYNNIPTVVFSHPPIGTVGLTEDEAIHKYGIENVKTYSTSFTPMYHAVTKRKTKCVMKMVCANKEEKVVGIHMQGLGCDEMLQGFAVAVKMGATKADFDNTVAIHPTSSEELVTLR
The series is described as follows: Competitive inhibition of human Glutathione Reductase.

For series [2], the target named is T2, Glutathione reductase, mitochondrial (Homo sapiens, UniProt P00390).
T2 sequence (P00390 whole entry): T1 sequence (whole entry)
The series can be described thus: In vitro inhibition of human Glutathione Reductase. Put shortly:
(§1)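 Recombinant purified GR (about 5 mU/ml) with 100 μM NADPH in 47 mM potassium phosphate, 200 mM KCl, 1 mM EDTA, pH 6.9, at 25 °C. Enzyme, NADPH and inhibitor are premixed and the reaction is started with 100 μM GSSG. NADPH loss is read at 340 nm. IC50 is taken from increasing inhibitor concentrations in 1% final DMSO, run in duplicate.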

The test system of another series is Plasmodium falciparum. The series can be described thus: Effective dose against chloroquine-resistant Plasmodium falciparum FcB1R. Type of series: functional. Put shortly: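 Asynchronous cultures in human erythrocytes (0.5% parasitemia, 1% hematocrit) received serially diluted drug, DMSO ≤0.1%. After 24 h at 37 °C, 0.5 μCi [3H]hypoxanthine was added and incubation continued another 24 h. Growth inhibition was taken versus drug-free control, ED50 read from the concentration–response curve, and reported as mean of ≥3 independent experiments.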

A further series deals with Glutathione reductase (Plasmodium falciparum 3D7, UniProt O15770). The series is described as follows: In vitro inhibition of Plasmodium falciparum Glutathione Reductase. On the set-up: species or system FcB1. Put shortly:
as §1

In series [3] the target is Glutathione reductase (Plasmodium falciparum 3D7) (UniProt O15770). The series is described as follows: Competitive inhibition of Plasmodium falciparum Glutathione Reductase. To be noted: Plasmodium falciparum FcB1.
Chain of Glutathione reductase (Plasmodium falciparum 3D7) (O15770 whole entry): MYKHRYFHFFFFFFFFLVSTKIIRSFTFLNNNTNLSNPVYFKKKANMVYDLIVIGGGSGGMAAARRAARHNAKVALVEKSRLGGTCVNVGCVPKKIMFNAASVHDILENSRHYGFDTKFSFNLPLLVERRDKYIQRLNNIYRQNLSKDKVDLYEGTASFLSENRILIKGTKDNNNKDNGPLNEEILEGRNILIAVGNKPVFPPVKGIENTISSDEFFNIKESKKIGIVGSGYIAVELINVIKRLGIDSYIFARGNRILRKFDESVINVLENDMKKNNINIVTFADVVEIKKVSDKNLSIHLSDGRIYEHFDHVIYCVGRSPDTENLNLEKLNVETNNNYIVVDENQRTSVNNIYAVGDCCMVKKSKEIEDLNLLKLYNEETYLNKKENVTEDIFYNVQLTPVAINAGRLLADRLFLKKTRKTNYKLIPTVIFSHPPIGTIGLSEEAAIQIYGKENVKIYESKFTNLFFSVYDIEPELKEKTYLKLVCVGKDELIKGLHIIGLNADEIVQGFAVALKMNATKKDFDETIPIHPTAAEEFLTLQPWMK
Series [4] can be described thus: Susceptibility of compound to hydrolysis at 37 degrees C at pH 5.0 acetate medium. Type of series: ADME. Put shortly: (§2)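 Prodrug (100 μM final, from 1 mM stock in 10% aqueous DMSO) is incubated at 37 °C in pH 7.4 phosphate buffer (150 mM NaCl, 4 mM NaH₂PO₄, 25 mM NaHCO₃) or pH 5.0 acetate (150 mM NaCl, 10 mM NaOAc). Half-life of ester disappearance is found by HPLC as the mean of two determinations.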

The nature of series [5]: Susceptibility of compound to hydrolysis at 37 degrees C at pH 7.4 phosphate buffer. The series is classed as ADME. The essentials: as §2
Series [6] concerns the target T1, Glutathione reductase, mitochondrial (Homo sapiens). The series is described as follows: In vitro inhibition of human Glutathione Reductase; Not active. Put shortly:
as §1

The target in series [7] is Glutathione reductase (Plasmodium falciparum 3D7) (UniProt O15770). The series can be described thus: In vitro inhibition of Plasmodium falciparum Glutathione Reductase; Not active. To be noted: Plasmodium falciparum FcB1. The essentials: as §1
Where [8] appears, read: read-out: ED50 (the source's name).

The structures appear in SMILES notation. pEC50, pIC50: −log10 of the molar value. Activity calls are given as the source filed them.

Chain of Glutathione reductase (O15770 whole entry): as above

As to `CC1=C(CCCCC(=O)O)C(=O)c2c(O)cccc2C1=O`, the Ki.c in series [1] was determined as 1100 nM; in series [3] it was 2400 nM. Besides, the pIC50 in [2] is 6.00; against Glutathione reductase, 5.60. Moreover, in the series with Plasmodium falciparum (setting [8]), the pEC50 is 5.11.
In the case of `CC1=C(CCCCCNC(=O)OCc2cc(NC(=O)CN3CCCCC3)cc(Nc3ccnc4cc(Cl)ccc34)c2)C(=O)c2ccccc2C1=O`, the pEC50 in the series on Plasmodium falciparum (read-out: ED50) is 6.84.
On the same count and under the same terms, under `CC1=C(CCCCCC(=O)OCc2cc(NC(=O)CN3CCCCC3)cc(Nc3ccnc4cc(Cl)ccc34)c2)C(=O)c2c(O)cccc2C1=O` stands 7.25.
Take `CC1=C(CCC(=O)OCc2cc(NC(=O)CN3CCCCC3)cc(Nc3ccnc4cc(Cl)ccc34)c2)C(=O)c2ccccc2C1=O`: in the series with Plasmodium falciparum (setting [8]), the pEC50 was 3.84.
Regarding `O=C(CN1CCCCC1)Nc1cc(COC(=O)CCCCCc2ccccc2)cc(Nc2ccnc3cc(Cl)ccc23)c1`, the pEC50 in the series on Plasmodium falciparum (read-out: ED50) was 6.43.
Regarding `CCCC(=O)OCOC(=O)CCCCCC1=C(C)C(=O)c2ccccc2C1=O`, the half-life was 0.5 h in series [4] and 1 h in series [5]. The NA entry in series [6] and in series [7] was “inactive” throughout. For the same compound, the pEC50 with Plasmodium falciparum (setting [8]) is 4.65.
Regarding `CC1=C(CCCCCC(=O)OCOC(=O)C(C)(C)C)C(=O)c2ccccc2C1=O`, the half-life in [4] was found to be 1 h; in series [5], 2 h. Besides, the NA result in series [6] and in series [7] was “inactive” throughout. The pEC50 in the series on Plasmodium falciparum (setting [8]) was 4.62.
